# Activity calls are given as the source filed them. The calls are words filed in the database; no cut-off is given here.
# Legend:
# [1] = Toxicity in BALB/c nu/nu mouse assessed as change in albumin level at 10 mg/kg, po administered daily for 7 days; format: organism-based; details: in vivo, 168 h
# Outline: (§1)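 Mice dosed orally with 10 mg/kg/day for 7 days; standard blood markers of organ damage measured.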
# Mus musculus [2] = assay: In vivo inhibition of HRAS G12V mutant transfected in mouse NIH/3T3 cells implanted BALB/c nu/nu mouse assessed as reduction in MAPK phosphorylation in tumor at 1 mg/kg, po administered once daily via gavage for 3 days measured 3 hrs post-last dose by Western blot analysis; format: functional, organism-based
# 8505C [3] = assay: Effect on MAPK phosphorylation in RET deficient human 8505C cells at 1 to 100 nM measured after 2 hrs by western blot analysis; format: cell-based
# [4] = system: Proto-oncogene tyrosine-protein kinase receptor Ret (Homo sapiens), P07949 [M918T]; assay: Inhibition of Ret isoform 9 M918T mutant in human MZ-CRC-1 cells assessed as reduction in phosphorylation at Y1062 residue at 0.3 to 30 nM measured after 2 hrs by Western blot analysis; format: cell-based
# Proto-oncogene tyrosine-protein kinase receptor Ret (Homo sapiens), P07949 [M918T], sequence (P07949 whole entry M918T, canonical isoform): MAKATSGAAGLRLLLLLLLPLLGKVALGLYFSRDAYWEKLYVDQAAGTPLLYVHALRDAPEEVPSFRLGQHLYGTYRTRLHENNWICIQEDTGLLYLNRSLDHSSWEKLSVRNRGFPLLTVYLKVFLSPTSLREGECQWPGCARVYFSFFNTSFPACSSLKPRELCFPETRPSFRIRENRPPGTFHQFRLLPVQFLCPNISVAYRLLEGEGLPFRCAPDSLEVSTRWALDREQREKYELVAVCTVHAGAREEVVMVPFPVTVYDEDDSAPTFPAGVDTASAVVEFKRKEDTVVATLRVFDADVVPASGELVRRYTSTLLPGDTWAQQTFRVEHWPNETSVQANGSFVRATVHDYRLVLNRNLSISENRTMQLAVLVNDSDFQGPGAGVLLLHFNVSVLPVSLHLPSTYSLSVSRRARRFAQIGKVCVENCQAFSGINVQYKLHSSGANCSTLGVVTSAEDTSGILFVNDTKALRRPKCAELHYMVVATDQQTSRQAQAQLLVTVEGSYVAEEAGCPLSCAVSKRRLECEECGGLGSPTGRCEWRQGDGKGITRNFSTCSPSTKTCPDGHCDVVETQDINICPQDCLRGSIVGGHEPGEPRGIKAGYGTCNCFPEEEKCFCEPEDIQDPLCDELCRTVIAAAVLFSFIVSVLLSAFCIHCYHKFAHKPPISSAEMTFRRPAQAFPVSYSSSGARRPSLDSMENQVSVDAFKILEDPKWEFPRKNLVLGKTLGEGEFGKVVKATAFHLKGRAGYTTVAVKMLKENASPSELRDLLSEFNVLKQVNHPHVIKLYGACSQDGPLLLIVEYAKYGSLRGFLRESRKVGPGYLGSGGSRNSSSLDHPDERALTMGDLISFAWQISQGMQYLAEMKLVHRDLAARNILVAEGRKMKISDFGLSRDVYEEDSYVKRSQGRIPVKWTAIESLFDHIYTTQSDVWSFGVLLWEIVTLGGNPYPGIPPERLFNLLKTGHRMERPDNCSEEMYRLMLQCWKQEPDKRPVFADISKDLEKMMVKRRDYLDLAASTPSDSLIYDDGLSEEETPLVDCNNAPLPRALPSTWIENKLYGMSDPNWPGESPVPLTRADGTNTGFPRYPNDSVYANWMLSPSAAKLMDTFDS
# [5] = biological target: T1, SHC-transforming protein 1 (Homo sapiens) (UniProt P29353); assay: Effect on SHC phosphorylation in RET deficient human A549 cells at 1 to 100 nM measured after 2 hrs by western blot analysis; format: cell-based
# T1 sequence (whole entry): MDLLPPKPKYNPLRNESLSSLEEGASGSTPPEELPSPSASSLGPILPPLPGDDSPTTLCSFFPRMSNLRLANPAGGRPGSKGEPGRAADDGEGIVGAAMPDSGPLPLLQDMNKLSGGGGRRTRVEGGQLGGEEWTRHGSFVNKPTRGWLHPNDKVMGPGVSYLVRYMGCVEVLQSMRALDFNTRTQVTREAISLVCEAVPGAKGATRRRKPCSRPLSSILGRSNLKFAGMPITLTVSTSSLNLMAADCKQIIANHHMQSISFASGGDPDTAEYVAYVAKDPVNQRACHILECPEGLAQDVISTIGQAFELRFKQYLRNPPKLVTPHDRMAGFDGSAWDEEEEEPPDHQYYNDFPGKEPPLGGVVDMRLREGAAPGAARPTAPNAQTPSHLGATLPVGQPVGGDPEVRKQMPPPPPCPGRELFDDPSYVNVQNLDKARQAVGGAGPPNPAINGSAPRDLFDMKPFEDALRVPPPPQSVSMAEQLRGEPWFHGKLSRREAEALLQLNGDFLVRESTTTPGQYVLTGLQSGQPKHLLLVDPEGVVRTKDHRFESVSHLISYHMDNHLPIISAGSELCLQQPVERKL
# [6] = biological target: Macrophage colony-stimulating factor 1 receptor (Homo sapiens, UniProt P07333); assay: Binding affinity to wild-type human partial length CSF1R (I564 to S939 residues) expressed in bacterial expression system at 100 nM by Kinomescan method relative to control
# Macrophage colony-stimulating factor 1 receptor, sequence (P07333 whole entry, the tested form may be a part): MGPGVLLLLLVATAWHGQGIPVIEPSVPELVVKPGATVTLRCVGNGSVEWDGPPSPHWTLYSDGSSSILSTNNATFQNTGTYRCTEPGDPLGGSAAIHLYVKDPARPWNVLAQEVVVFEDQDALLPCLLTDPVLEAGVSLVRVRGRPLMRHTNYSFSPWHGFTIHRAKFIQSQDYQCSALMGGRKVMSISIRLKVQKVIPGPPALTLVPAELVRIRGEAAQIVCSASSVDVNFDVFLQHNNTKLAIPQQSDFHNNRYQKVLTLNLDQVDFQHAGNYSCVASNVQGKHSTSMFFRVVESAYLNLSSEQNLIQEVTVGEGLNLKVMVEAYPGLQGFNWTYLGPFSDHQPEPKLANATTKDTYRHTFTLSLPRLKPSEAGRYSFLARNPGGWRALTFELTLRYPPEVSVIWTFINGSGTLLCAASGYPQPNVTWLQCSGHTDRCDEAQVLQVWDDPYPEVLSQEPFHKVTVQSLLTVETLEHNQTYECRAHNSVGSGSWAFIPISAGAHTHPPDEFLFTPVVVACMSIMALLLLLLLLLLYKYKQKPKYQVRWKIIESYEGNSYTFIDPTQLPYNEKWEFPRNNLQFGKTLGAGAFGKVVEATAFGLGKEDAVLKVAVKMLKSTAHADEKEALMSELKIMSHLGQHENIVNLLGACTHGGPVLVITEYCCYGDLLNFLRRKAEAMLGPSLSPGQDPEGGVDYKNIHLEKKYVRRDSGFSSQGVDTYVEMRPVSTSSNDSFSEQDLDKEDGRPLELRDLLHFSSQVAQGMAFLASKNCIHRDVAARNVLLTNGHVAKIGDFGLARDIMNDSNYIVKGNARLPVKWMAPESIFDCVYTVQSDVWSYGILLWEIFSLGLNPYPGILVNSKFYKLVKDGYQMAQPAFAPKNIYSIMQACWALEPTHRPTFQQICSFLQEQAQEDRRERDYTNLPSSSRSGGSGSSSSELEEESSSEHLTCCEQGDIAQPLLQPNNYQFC
# [7] = Toxicity in BALB/c nu/nu mouse assessed as change in total protein level at 10 mg/kg, po administered daily for 7 days; format: organism-based; details: in vivo, 168 h
# [8] = biological target: T1, SHC-transforming protein 1 (Homo sapiens); assay: Effect on SHC phosphorylation in RET deficient human 8505C cells at 1 to 100 nM measured after 2 hrs by western blot analysis; format: cell-based
# [9] = biological target: Voltage-gated inwardly rectifying potassium channel KCNH2 (Homo sapiens, UniProt Q12809); assay: Inhibition of human ERG expressed in HEK293 cells by patch clamp assay
# Voltage-gated inwardly rectifying potassium channel KCNH2, sequence (Q12809 whole entry, canonical isoform): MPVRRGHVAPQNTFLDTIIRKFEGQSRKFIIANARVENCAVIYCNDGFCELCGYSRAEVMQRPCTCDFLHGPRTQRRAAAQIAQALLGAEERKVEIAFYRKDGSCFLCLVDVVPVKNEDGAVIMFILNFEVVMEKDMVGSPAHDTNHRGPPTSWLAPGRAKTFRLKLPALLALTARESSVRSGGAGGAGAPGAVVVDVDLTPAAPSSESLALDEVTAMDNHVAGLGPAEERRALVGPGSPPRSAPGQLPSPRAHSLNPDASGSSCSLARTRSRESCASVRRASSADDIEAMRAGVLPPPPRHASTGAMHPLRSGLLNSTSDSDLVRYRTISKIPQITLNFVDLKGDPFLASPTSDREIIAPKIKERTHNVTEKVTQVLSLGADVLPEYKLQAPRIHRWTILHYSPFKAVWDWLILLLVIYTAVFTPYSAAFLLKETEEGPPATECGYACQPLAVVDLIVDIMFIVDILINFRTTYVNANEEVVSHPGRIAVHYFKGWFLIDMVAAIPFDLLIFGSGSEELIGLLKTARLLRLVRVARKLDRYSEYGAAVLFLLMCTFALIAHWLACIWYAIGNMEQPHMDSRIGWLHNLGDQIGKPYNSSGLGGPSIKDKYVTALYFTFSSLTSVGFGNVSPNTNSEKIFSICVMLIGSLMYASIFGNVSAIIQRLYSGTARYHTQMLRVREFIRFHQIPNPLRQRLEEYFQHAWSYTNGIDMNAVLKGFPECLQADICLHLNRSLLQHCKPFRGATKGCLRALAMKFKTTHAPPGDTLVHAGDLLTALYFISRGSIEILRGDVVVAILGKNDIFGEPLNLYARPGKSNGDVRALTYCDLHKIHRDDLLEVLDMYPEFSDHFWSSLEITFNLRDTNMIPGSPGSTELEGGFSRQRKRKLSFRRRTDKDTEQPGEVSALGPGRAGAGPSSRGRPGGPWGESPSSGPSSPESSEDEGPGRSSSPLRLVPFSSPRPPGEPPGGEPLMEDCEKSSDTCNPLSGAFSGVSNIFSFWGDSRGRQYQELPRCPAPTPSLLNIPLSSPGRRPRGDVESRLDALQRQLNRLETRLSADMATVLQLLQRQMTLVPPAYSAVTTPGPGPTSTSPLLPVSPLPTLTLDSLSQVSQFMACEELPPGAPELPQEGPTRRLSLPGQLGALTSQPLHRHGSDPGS
# [10] = system: Proto-oncogene tyrosine-protein kinase receptor Ret (Homo sapiens), P07949 [M918T]; assay: Inhibition of Ret isoform 9 M918T mutant in human MZ-CRC-1 cells assessed as reduction in SHC phosphorylation at 0.3 to 30 nM measured after 2 hrs by Western blot analysis; format: cell-based
# Mus musculus [11] = assay: In vivo inhibition of RET isoform 9 C634Y mutant transfected in mouse NIH/3T3 cells implanted BALB/c nu/nu mouse assessed as reduction in RET phosphorylation at Y1062 residue at 3 mg/kg, po administered once daily via gavage for 2 days measured 3 hrs post-last dose by Western blot analysis
# 8505C [12] = assay: Cytotoxicity against RET deficient human 8505C cells supplemented with fresh medium containing compound for every 2 to 3 days measured during compound dosing; format: functional, cell-based
# Outline: (§2)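 Human RET-negative lines were seeded in six-well plates at 10000 cells/well, in 5% FCS (Nthy-ori-3-1) or 10% FCS (BCPAP, 8505-C, CALU-1, A549, PC-9). Drug or vehicle was added the day after plating, with medium changed every 2–3 days. Cells were counted every 2–3 days. IC50 was fitted from the last day of the growth curves.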
# Homo sapiens [13] = species on record: Homo sapiens; assay: Inhibition of CCDC6/RET isoform 9 (unknown origin) expressed in mouse NIH/3T3 cells assessed as reduction in RET phosphorylation at Y1062 residue at 1 to 100 nM measured after 2 hrs by Western blot analysis; format: cell-based
# Outline: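 Serum-starved RAT1 (RET point mutants) or NIH3T3 (RET rearrangements) cells expressing short RET-9 isoform, treated 2 h; 50 μg total lysate immunoblotted with anti-phospho-Y1062 and anti-phospho-Y905 RET antibodies, normalized to total RET; ECL detection. Compound from 50 mM DMSO stock diluted in growth medium.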
# [14] = Toxicity in BALB/c nu/nu mouse assessed as change in phosphorus level at 10 mg/kg, po administered daily for 7 days; format: organism-based; details: in vivo, 168 h
# [15] = Toxicity in BALB/c nu/nu mouse assessed as change in alanine transaminase level at 10 mg/kg, po administered daily for 7 days; format: organism-based; details: in vivo, 168 h; outline: as §1
# Mus musculus [16] = assay: In vivo inhibition of RET isoform 9 C634Y mutant transfected in mouse NIH/3T3 cells implanted BALB/c nu/nu mouse assessed as reduction in MAPK phosphorylation in tumor at 1 mg/kg, po administered once daily via gavage for 3 days measured 3 hrs post-last dose by Western blot analysis
# Calu-1 = assay: Cytotoxicity against RET deficient human Calu1 cells supplemented with fresh medium containing compound for every 2 to 3 days measured during compound dosing; format: functional, cell-based; outline: as §2
# A549 = assay: Cytotoxicity against RET deficient human A549 cells supplemented with fresh medium containing compound for every 2 to 3 days measured during compound dosing; format: functional, cell-based; outline: as §2
# Homo sapiens [17] = species on record: Homo sapiens; assay: Effect on MAPK phosphorylation in RET deficient human PC9 cells at 1 to 100 nM measured after 2 hrs by western blot analysis
# BCPAP = assay: Effect on MAPK phosphorylation in RET deficient human BCPAP cells at 1 to 100 nM measured after 2 hrs by western blot analysis; format: cell-based
# [18] = Toxicity in BALB/c nu/nu mouse assessed as change in calcium level at 10 mg/kg, po administered daily for 7 days; format: organism-based; details: in vivo, 168 h
# [19] = biological target: Tyrosine-protein kinase HCK (Homo sapiens) (UniProt P08631); assay: Binding affinity to wild-type human full length HCK (M22 to P526 residues) expressed in bacterial expression system at 100 nM by Kinomescan method relative to control
# Tyrosine-protein kinase HCK (Homo sapiens), sequence (P08631 2-526 limits assumed): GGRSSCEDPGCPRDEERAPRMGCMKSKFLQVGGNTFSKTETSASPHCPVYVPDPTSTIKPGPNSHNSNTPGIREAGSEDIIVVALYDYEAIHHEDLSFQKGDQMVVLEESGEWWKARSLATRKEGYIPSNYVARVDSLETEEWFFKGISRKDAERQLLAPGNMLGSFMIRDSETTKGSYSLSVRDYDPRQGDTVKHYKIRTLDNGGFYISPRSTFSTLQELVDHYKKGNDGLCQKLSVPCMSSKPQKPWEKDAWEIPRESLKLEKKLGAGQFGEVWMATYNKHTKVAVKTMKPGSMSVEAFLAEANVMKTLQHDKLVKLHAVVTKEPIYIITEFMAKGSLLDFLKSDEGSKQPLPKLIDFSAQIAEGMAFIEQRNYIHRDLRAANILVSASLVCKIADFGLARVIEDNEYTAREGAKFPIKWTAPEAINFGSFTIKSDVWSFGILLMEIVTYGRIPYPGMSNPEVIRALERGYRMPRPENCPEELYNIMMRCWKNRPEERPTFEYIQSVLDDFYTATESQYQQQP
# PC-9 = assay: Cytotoxicity against RET deficient human PC9 cells supplemented with fresh medium containing compound for every 2 to 3 days measured during compound dosing; format: functional, cell-based; outline: as §2
# [20] = biological target: T1, SHC-transforming protein 1 (Homo sapiens); assay: Effect on SHC phosphorylation in RET deficient human BCPAP cells at 1 to 100 nM measured after 2 hrs by western blot analysis; format: cell-based
compound,measurement,setting,value
CC(C)(C)c1cc(NC(=O)Cc2ccc(-n3cnc4cc(-c5ccc(S(C)(=O)=O)cc5)ccc43)cc2)no1,Activity,[1],Non-Toxic
same,inhibition,Mus musculus [2],inactive
same,Activity,8505C [3],inactive
same,inhibition,[4],Active
same,Activity,[5],inactive
same,Activity,[6],> 90%
same,Activity,[7],Non-Toxic
same,Activity,[8],inactive
same,IC50,[9],7570 nM
same,inhibition,[10],Active
same,inhibition,Mus musculus [11],Active
same,IC50,8505C [12],> 100 nM
same,inhibition,Homo sapiens [13],Active
same,Activity,[14],Non-Toxic
same,Activity,[15],Non-Toxic
same,inhibition,Mus musculus [16],Active
same,IC50,Calu-1,> 100 nM
same,IC50,A549,> 100 nM
same,Activity,Homo sapiens [17],inactive
same,Activity,BCPAP,inactive
same,Activity,[18],Non-Toxic
same,Activity,[19],> 90%
same,IC50,PC-9,> 100 nM
same,Activity,[20],inactive
